According to ChEMBL document CHEMBL1143648, “3-[Substituted]-5-(5-pyridin-2-yl-2H-tetrazol-2-yl)benzonitriles: identification of highly potent and selective metabotropic glutamate subtype 5 receptor antagonists” (Bioorg Med Chem Lett, 2005):

Columns and labels:
[1] = Volume of distribution in rat upon intravenous administration at a dose of 2 mg/kg; n = 2; assay type: ADME, organism-based; set-up: dose 2 mg/kg, route intravenous; settings: in vivo
In short: (§1)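 Sprague–Dawley rats (n = 2 per group) were given 2 mg/kg by the intravenous route for pharmacokinetic profiling.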

[2] = Oral bioavailability in rat (dose 10 mg/kg p.o.); assay type: ADME, organism-based; settings: in vivo
In short: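 Rat pharmacokinetics compared oral dosing at 10 mg/kg (n = 3 Sprague–Dawley rats/group) with intravenous dosing at 2 mg/kg (n = 2 rats/group).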

[3] = Clearance in rat upon intravenous administration at a dose of 2 mg/kg; n = 2; assay type: ADME, organism-based; set-up: dose 2 mg/kg, route intravenous; settings: plasma, read-out: Clp; in short: as §1
[4] = target: T1, Metabotropic glutamate receptor 5 (Rattus norvegicus, UniProt P31424); test: In vitro functional activity measured by changes in cytosolic [Ca2+] concentrations against rat metabotropic glutamate receptor 5
In short: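 A cell-based, high-throughput functional assay followed changes in cytosolic Ca2+ concentration by fluorescence detection.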

[5] = Maximum concentration in rat upon oral administration at a dose of 10 mg/kg; n = 3; assay type: ADME, organism-based; set-up: dose 10 mg/kg, route oral; settings: in vivo
In short: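 Sprague–Dawley rats (n = 3 per group) were given 10 mg/kg orally for pharmacokinetic profiling.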

[6] = target: T1, Metabotropic glutamate receptor 5; test: Ability to displace [3H]3-methoxy-5-(pyridin-2-ylethynyl)pyridine from binding to metabotropic glutamate receptor 5 in rat cortical membranes; assay type: cell membranes
[7] = Half life in rat upon intravenous administration at a dose of 2 mg/kg; n = 2; assay type: ADME, organism-based; set-up: dose 2 mg/kg, route intravenous; settings: in vivo; in short: as §1
[8] = tested on: Rattus norvegicus; test: Brain penetration measured by compound levels in plasma at a dose of 3 mg/kg upon intraperitoneal after 1 hr; assay type: functional, organism-based; set-up: dose 3 mg/kg
In short: (§2)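 Sprague–Dawley rats were dosed intraperitoneally at 10 or 3 mg/kg. Drug levels (µM) in brain and plasma were measured 1 h after dosing, and brain/plasma was expressed as a percentage.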

[9] = organism: Rattus norvegicus; test: Ratio of compound levels in brain to that of plasma level was determined; assay type: functional; in short: as §2
[10] = tested on: Rattus norvegicus; test: Effective dose for maximum occupancy in rat upon intraperitoneal administration measured 1 hr post administration; n = 5 - 6; assay type: functional
In short: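 Receptor occupancy was measured in Sprague–Dawley rats (n = 5–6 per group) 1 h after intraperitoneal dosing. ED50 is given in mg/kg ip.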

[11] = tested on: Rattus norvegicus; test: Effective dose for maximum occupancy in rat upon oral administration measured 30 min post administration; n = 6 - 7
[12] = tested on: Rattus norvegicus; test: Brain penetration measured by compound levels in brain at a dose of 3 mg/kg upon intraperitoneal after 1 hr; assay type: functional; in short: as §2
[13] = tested on: Rattus norvegicus; test: Brain penetration measured by compound levels in brain at a dose of 10 mg/kg upon intraperitoneal after 1 hr; assay type: functional; in short: as §2
[14] = tested on: Rattus norvegicus; test: Brain penetration measured by compound levels in plasma at a dose of 10 mg/kg upon intraperitoneal after 1 hr; assay type: functional, organism-based; set-up: dose 10 mg/kg; in short: as §2

T1 sequence (P31424 whole entry): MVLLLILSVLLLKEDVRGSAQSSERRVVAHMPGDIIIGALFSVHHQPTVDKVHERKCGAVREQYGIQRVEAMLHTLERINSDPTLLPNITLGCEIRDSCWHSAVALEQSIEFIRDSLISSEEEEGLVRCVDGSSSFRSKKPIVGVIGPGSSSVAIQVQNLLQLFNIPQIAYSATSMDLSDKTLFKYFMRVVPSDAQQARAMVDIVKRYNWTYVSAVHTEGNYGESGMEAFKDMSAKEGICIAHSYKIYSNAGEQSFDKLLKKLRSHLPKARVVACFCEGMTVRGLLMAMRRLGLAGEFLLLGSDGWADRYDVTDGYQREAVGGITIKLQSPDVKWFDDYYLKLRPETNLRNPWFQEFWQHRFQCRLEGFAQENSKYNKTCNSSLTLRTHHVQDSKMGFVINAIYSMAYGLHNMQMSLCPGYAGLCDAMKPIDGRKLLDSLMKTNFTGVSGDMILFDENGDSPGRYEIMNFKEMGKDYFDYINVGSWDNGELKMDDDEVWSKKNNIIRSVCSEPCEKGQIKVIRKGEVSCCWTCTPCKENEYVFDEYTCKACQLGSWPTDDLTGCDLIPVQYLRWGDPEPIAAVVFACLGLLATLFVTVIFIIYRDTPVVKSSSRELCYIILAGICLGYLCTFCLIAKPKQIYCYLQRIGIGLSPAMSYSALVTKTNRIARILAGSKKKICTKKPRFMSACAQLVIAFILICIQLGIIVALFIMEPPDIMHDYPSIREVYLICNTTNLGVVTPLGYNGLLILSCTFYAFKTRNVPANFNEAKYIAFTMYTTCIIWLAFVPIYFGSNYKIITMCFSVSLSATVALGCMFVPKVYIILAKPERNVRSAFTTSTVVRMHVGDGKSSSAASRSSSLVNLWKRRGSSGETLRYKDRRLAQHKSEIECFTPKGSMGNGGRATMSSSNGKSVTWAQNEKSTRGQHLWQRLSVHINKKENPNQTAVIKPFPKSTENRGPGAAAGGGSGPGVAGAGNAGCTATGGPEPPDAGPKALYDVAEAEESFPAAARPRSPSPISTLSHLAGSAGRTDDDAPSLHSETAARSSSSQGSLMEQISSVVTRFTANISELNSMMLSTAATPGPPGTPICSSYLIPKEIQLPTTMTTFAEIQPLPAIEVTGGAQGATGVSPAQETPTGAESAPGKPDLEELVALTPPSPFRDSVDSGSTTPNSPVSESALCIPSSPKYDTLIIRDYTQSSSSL

Structure (SMILES)	IC50 [4] [nM]	Ki [6] [nM]	other results
c1ccc(-c2nnn(-c3cccc(-c4cccnc4)c3)n2)nc1	63	69	–
N#Cc1cc(Oc2cccnc2)cc(-n2nnc(-c3ccccn3)n2)c1	15	16	–
N#Cc1cc(OCc2ccccc2)cc(-n2nnc(-c3ccccn3)n2)c1	> 1000	> 600	–
N#Cc1cc(OCC2CC2)cc(-n2nnc(-c3ccccn3)n2)c1	975	271	–
N#Cc1cc(F)cc(-n2nnc(-c3ccccn3)n2)c1	–	–	Plasma levels [8]: 2.7 µM; Brain/Plasma [9]: 90%; Occ ED50 [10]: 1.3 mg/kg; Occ ED50 [11]: 3.6 mg/kg; Brain levels [12]: 2.4 µM; half-life [7]: 2.9 h
N#Cc1cc(F)cc(-n2ccc(-c3ccccn3)c2)c1	3	5	–
N#Cc1cc(-n2nnc(-c3ccccn3)n2)cc([N+](=O)[O-])c1	42	42	–
N#Cc1cc(F)cc(-n2nnc(-c3ncc[nH]3)n2)c1	47	–	–
N#Cc1cccc(-n2nnc(-c3ncc[nH]3)n2)c1	77	–	–
N#Cc1cc(C#N)cc(-n2nnc(-c3ccccn3)n2)c1	34	18	–
Clc1cccc(-n2nnc(-c3ccccn3)n2)c1Cl	1270	> 600	–
N#Cc1cccc(-n2ccc(-c3ccccn3)c2)c1	190	> 600	–

Second part, led by results:

IC50 [4] [nM]	Ki [6] [nM]	Structure (SMILES)	other results
6	7	Cc1cc(C#N)cc(-n2nnc(-c3ccccn3)n2)c1	Vd [1]: 1.4 L/kg; bioavailability [2]: 15%; clearance [3]: 50 mL/min/kg; Cmax [5]: 800 nM; half-life [7]: 0.4 h
722	> 600	N#Cc1cc(-n2nnc(-c3ccccn3)n2)ccc1Cl	–
10	6	COc1cc(C#N)cc(-n2nnc(-c3ccccn3)n2)c1	–
73	–	N#Cc1cccc(-n2nnc(-c3ccccn3)n2)c1	Brain levels [13]: 15 µM; Vd [1]: 5 L/kg; Brain/Plasma [9]: 150%; bioavailability [2]: 100%; clearance [3]: 33 mL/min/kg; Occ ED50 [10]: 3 mg/kg; Plasma levels [14]: 10 µM; Occ ED50 [11]: 3 mg/kg; half-life [7]: 6.9 h
7	26	N#Cc1cc(Cl)cc(-n2nnc(-c3ccccn3)n2)c1	–
562	318	N#Cc1cc(O)cc(-n2nnc(-c3ccccn3)n2)c1	–
334	> 600	N#Cc1ccc(Cl)c(-n2nnc(-c3ccccn3)n2)c1	–
308	95	N#Cc1cc(N)cc(-n2nnc(-c3ccccn3)n2)c1	–
